Converted amounts (≈) assume the structure as drawn. Where only a bound is given, the exact number is not on record here.

This is an account of results in ChEMBL document CHEMBL1255192, “3-alkylthio-1,2,4-triazine dimers with potent antimalarial activity” (Bioorg Med Chem Lett, 2010).

One data set has as its system HEK293. Description: Cytotoxicity against HEK293 cells. Conditions: Homo sapiens. The data set is classed as cell-based. In short, it runs like this:
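HEK 293 cell toxicity assay, with puromycin as the control. Read-out is EC50.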

The next data set concerns L6. Description: Cytotoxicity against rat L6 cells. Type of data set: cell-based.
Data set [1] deals with Plasmodium falciparum. Description: Antimalarial activity against Plasmodium falciparum 3D7 infected in human erythrocyte. The data set is classed as functional, organism-based. In a few lines: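 Asexual erythrocytic-stage culture of the P. falciparum 3D7 strain, with chloroquine as the reference control. Read-out is EC50.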
Data set [2] in a line: Intrinsic clearance in human liver microsomes. Type of data set: ADME, Microsome. In short, it runs like this:
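Compound was incubated with human liver microsomes. Parent loss and metabolites were followed by LCMS. Concentration versus time was fitted to exponential decay to get the first-order depletion rate constant, which gave in vitro CLint and a predicted hepatic extraction ratio.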
On the technique in general: Liver microsomes are a subcellular fraction often used to study metabolism.

Data set [3] in a line: Distribution coefficient log D of the compound at pH 3. Type of data set: physicochemical. To be noted: octanol/water. In a few lines: (§1)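 Log D at each pH was estimated by a chromatographic method.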
Data set [4] is described as follows: Solubility of the compound at pH 2. Type of data set: physicochemical. To be noted: buffer.
The nature of data set [5]: Distribution coefficient log D of the compound at pH 7.4. Conditions: octanol/water. The data set is classed as physicochemical. In short, it runs like this:
as §1

A short description of data set [6]: Solubility of the compound at pH 6.5. Type of data set: physicochemical. Conditions: buffer.
Data set [7] deals with Plasmodium falciparum. The experiment in a line: Antimalarial activity against Plasmodium falciparum Dd2 infected in human erythrocyte. The data set is classed as functional, organism-based. In short, it runs like this: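 Chloroquine-resistant P. falciparum Dd2 grown at the erythrocytic stage, with chloroquine as the control. EC50 was determined.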

In the case of `CCCCSc1nncc(-c2cnnc(SCCCC)n2)n1`, the EC50 – broadly, the concentration giving half of the maximal effect – with HEK293 was more than 115 µM.

Compound `CCCSc1nncc(-c2cnnc(SCCC)n2)n1` yielded an EC50 with HEK293 of more than 115 µM.

Compound `COc1nncc(-c2cnnc(OC)n2)n1` returned an EC50 in the data set on HEK293 of 36 µM.

On to `COc1nncc(-c2cnnc(SC)n2)n1`, for which the EC50 in the data set on HEK293 stood at 18 µM; in the data set on L6 it was 33 µM.

Take `CCc1nncc(-c2cnnc(CC)n2)n1`: in the data set on Plasmodium falciparum [1], a half-maximal effect (EC50) was put at 1.6 µM. Moreover, the intrinsic metabolic clearance (microsomal CLint) (in general, the rate of metabolic loss divided by the concentration) in data set [2] amounted to 11.7 µL/min/mg. Further, the log distribution coefficient (logD) in data set [3] and in data set [5] was 1.6 each time. Further, the solubility (in general, the concentration that dissolves in the medium under given conditions) in data set [4] turned out to be 426 µM (≈ 92.1 µg/mL); in [6], 311 µM (≈ 67.3 µg/mL).

`CCN(CC)CCSc1nncc(-c2cnnc(SC)n2)n1`: the EC50 in the data set with Plasmodium falciparum [1] amounted to 0.023 µM; in the data set with HEK293 it was 9 µM; with Plasmodium falciparum [7], 0.012 µM.

As to `CSc1nncc(-c2cnnc(OCCN(C)C)n2)n1`, the EC50 in the data set with HEK293 came out at 24 µM. In other words, the double-digit micromolar range.

In turn, `CCSc1nncc(-c2cnnc(SCC)n2)n1` displayed a half-maximal effective concentration (EC50) in the data set on HEK293 of 84 µM.

`CSc1nncc(-c2cnnc(SC)n2)n1`: the logD in [3] and in data set [5] was 2.4 in each case. The solubility in data set [4] stood at 15.3 µM (≈ 3.86 µg/mL); in data set [6] it was 14.5 µM (≈ 3.66 µg/mL). This compound also gave an EC50 with HEK293 of 68 µM.

With `CCN(CC)CCSc1nncc(-c2cnnc(SCCN(CC)CC)n2)n1`, the EC50 in the data set with Plasmodium falciparum [1] is 0.44 µM; in the data set with HEK293, 16 µM; in the data set with Plasmodium falciparum [7], 0.79 µM.

Turning to `CN(C)CCSc1nncc(-c2cnnc(SCCN(C)C)n2)n1`, the EC50 in the data set with Plasmodium falciparum [1] is 0.47 µM; in the data set on HEK293, 25 µM; in the data set with Plasmodium falciparum [7], 0.62 µM.
